Here are results for seven molecules from ChEMBL document CHEMBL2417391, “Additional cytotoxic pyridoacridine alkaloids from the ascidian Cystodytes violatinctus and biogenetic considerations” (J Nat Prod, 2013).

Holding throughout (format): functional, cell-based
One assay concerns HCT-116. The assay is described as follows: Cytotoxicity against human HCT116 cells after 48 hrs by MTT assay. The note with it: HCT-116, 48 h. An outline of the steps: (§1)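 Colon lines HCT116 and SW480 kept in DMEM with 10% FBS, 2 mM L-glutamine, penicillin/streptomycin. 20 × 10^3 cells/well seeded, overnight adhesion, then 48 h treatment at 10−10 to 10−4 M, serially diluted in medium from 10−2 M DMSO stock; triplicates. Viability by MTT (3 h), formazan in 2-propanol/HCl read at 540 nm; IC50 by sigmoidal curve fitting.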

Another assay deals with A-375. In words: Cytotoxicity against human A375 cells after 48 hrs by MTT assay. The note with it: A-375, 48 h. An outline of the steps: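 A375 melanoma cells grown in RPMI complete medium with 10% FBS, 2 mM L-glutamine, penicillin/streptomycin. Seeded 20 × 10^3 cells/well, adhered overnight, then exposed 48 h to serial dilutions from 10−10 to 10−4 M (from 10−2 M DMSO stock) in triplicate. MTT 1 mg/mL added for 3 h, formazan dissolved in 2-propanol/HCl, absorbance 540 nm; IC50 from sigmoidal dose–response fit.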
Background: Formazan colour is commonly taken as a measure of viable cells.

A further assay relates to SW480. The assay is described as follows: Cytotoxicity against human SW480 cells after 48 hrs by MTT assay. The note with it: SW480, 48 h. An outline of the steps: as §1

Bounds are passed on as bounds.

Consider `O=C1c2cccnc2-c2nccc3c2c1nc1ccccc13` [ASCIDIDEMIN], for which the IC50 – broadly, the concentration that inhibits the measured activity by half – in the assay with HCT-116 stood at 0.25 µM; in the assay on A-375, 0.38 µM; in the assay on SW480, 0.1 µM.
`CC(C)=CC(=O)NCCc1c2c3c(ccnc3c3ncsc13)-c1ccccc1N2`: the IC50 is 14.4 µM in the assay on HCT-116, 11.8 µM in the assay on A-375 and 8.02 µM with SW480.
For `C/C=C(\C)C(=O)NCCc1c2c3c(ccnc3c3ncsc13)-c1ccccc1N2`, in that order: > 10 µM, > 10 µM and 3.3 µM.
For `CC(C)=CC(=O)NCCc1c2c(c3nccc4c3c1Nc1ccccc1-4)NC(=O)CS2`, in that order: 19 µM, > 10 µM and 9.99 µM.
For `C/C=C(\C)C(=O)Nc1cc2cc(O)c3nccc4c5ccccc5n1c2c34`, in that order: 18.9 µM, > 10 µM and > 10 µM.
Regarding `C/C=C(\C)C(=O)NCCc1c2c(c3nccc4c3c1Nc1ccccc1-4)NC(=O)CS2`, the IC50 with HCT-116, with A-375 and in the assay on SW480 was > 10 µM throughout.
Take `CC(C)=CC(=O)Nc1cc2cc(O)c3nccc4c5ccccc5n1c2c34`: the IC50 in the assay on HCT-116 came out at 4.32 µM; in the assay with A-375, 6 µM; in the assay with SW480 it was 8.48 µM.
